Arbovirus anti – antivirals against arbovirus infection | arbovirus infection cell-based antiviral screen | inhibition, % at 10 µM | 200,000 compounds, 0.37% hits; in the data active = inhibition above about 30%
Yeast life ext – yeast lifespan extension; S. cerevisiae growth with nicotinamide, OD615; deaD strain in restrictive glucose medium; AID 775; inhibition of the nicotinamide effect, % at 10 µM; 130,000 compounds, 0.68% hits;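 active = inhibition above a set limit, placed 3 SD over the median of all compounds, cut at about 26% in these data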;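 also: 0% = nicotinamide-treated wells and 100% = cells grown without nicotinamide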
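Assay system: engineered S. cerevisiae DeaD replicative-lifespan strain, galactose-grown log-phase cells; Buffer or medium: CSMM-D glucose medium, restrictive; Probe or stimulus: nicotinamide 1.5 mM; Compound: single dose 10 µM compound, 0.25% DMSO; Schedule: 4 h preincubation then 48 h treatment at 30 °C; Technique: OD615 measurement.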
Measles CPE – protection of cells from measles virus; Measles virus-infected cells, CPE protection, absorbance; protection (pct of control), % at 4 µM; 140,000 compounds, 1.5% hits; in the data active = protection mostly above about 24%, no sharp cut-off; inactive = mostly below about 26%
Rad51 HR inh – Rad51 (human) homologous recombination inhibition; 200,000 compounds, 0.085% hits; hRad51 DNA strand exchange, fluorescence dequenching; inhibition, % at 10 µM;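 active = inhibition above 40% at the single screening dose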;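 also: 0% = DMSO control wells and 100% = blanks with heterologous ssDNA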
Target sequence (Q06609 whole entry, looked up): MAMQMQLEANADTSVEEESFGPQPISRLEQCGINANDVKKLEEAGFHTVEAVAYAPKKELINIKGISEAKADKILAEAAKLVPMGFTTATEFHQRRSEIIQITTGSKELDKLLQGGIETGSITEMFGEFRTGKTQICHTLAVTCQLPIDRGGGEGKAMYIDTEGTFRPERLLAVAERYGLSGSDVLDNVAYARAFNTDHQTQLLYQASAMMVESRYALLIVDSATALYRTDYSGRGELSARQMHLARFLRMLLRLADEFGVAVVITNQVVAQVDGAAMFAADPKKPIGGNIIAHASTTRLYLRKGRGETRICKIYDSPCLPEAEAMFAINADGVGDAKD
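material = hRad51 filaments on single-stranded DNA | reagent = Donor/quencher-labelled 47-bp dsDNA substrate | compound = 10 µM final, single point | schedule = strand-exchange reaction 15 min at room temperature | measured by = fluorescein emission 520 nm, excitation 485 nm | read-out basis = % inhibition versus plate control and blank means | benchmarks = plate controls and plate blanks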
Yeast growth inh – yeast BB579 growth reduction in restrictive medium; S. cerevisiae BB579 growth, OD615, 48 h; inhibition, % at 10 µM; 140,000 compounds, 0.51% hits; AID 804;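 active = inhibition above a set limit, 3 SD over the mean compound inhibition, cut at about 44% in these data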
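test system = yeast BB579 (DeaD) | buffer or medium = restrictive CSMM-D medium | doses = single compound dose of 10 µM, 0.25% DMSO final | times = 4 h preincubation and 48 h exposure at 30 °C | technique = culture absorbance at 615 nm | benchmarks = amphotericin B 10 µg/mL, positive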
Efa HMGR inh – blocks class II HMG-CoA reductase of Enterococcus faecalis; AID 1066; purified E. faecalis HMGR, NADPH absorbance 340 nm kinetic; 190,000 compounds, 0.41% hits; inhibition, % at 10 µM;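 active = inhibition above a set limit, the median over all tested compounds plus 3 SD, cut at about 9.5% in these data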;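 also: enzyme runs in reverse so mevalonate oxidation gives rising NADPH absorbance; 0% = complete reaction with DMSO and 100% = background rate lacking mevalonate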
* marks the source's active call; other numbers are inactive results; nt = no result shown. An excerpt weighted towards active compounds, which were near 2.4% of everything screened.

SMILES | Arbovirus anti | Yeast life ext | Measles CPE | Rad51 HR inh | Yeast growth inh | Efa HMGR inh
O=[N+]([O-])/C=C/c1cn(Cc2ccccc2)c2ccccc12 | -41.4 | 10.5 | -0.8 | -14.3 | 12.1 | 0.8
COC(=O)[C@@]1(Cc2ccc(F)cc2)[C@H]2c3cc(C(=O)N4CCCC4)n(CCc4c[nH]c5ccc(OC)cc45)c3C[C@H]2CN1C(=O)c1ccccc1 | -8.6 | 6.6 | 2.1 | nt | -19.5 | -5.1
COc1ccc(CN(C(=O)CSc2nnc(-c3ccc(F)cc3)o2)c2ccc(F)cc2)cc1 | 30.6* | 4.8 | 15.4 | -7.2 | -17.4 | -1.8
O=C(C1CCCN(S(=O)(=O)c2ccc(F)cc2)C1)N(Cc1cccs1)C1CC1 (configuration not stated) | -0.2 | -9.9 | 49.0* | 0.8 | -35.5 | -6.6
CC(C)Oc1cccc(NC(=O)c2cnccc2C(F)(F)F)c1 | nt | nt | nt | -0.4 | nt | nt
N#Cc1ccc(C23CC4CC(CC(C4)C2)C3)[nH]c1=O | 1.4 | 5.9 | 13.8 | -2.4 | -22.2 | 1.1
N#Cc1cnc(NOCc2ccc(Cl)cc2)nc1 | 27.0 | nt | nt | -2.4 | nt | 9.6*
Cc1nnc(N(C)C(=O)c2ccccn2)s1 | 0.9 | -14.2 | 53.1* | nt | -46.9 | -2.1
CCN(C(=O)COC(=O)c1c(C)c(-c2ccccc2)nc2ccccc12)C1CCS(=O)(=O)C1 (configuration not stated) | nt | nt | nt | 12.1 | nt | nt
O=S(=O)(Nc1cccc(-c2ccc3nncn3n2)c1)c1ccc(Cl)s1 | -2.0 | nt | nt | -2.7 | nt | -0.1
NS(=O)(=O)c1cccc(NC(=O)COC(=O)C2CCCCC2)c1 | 3.5 | nt | nt | 3.8 | nt | 11.1*
Nc1cccc(Nc2nc(OC(C(F)(F)F)C(F)(F)F)nc(OC(C(F)(F)F)C(F)(F)F)n2)c1 | -31.2 | -5.2 | 41.9* | -4.0 | -7.3 | 7.5
O=C(Cc1ccc(Cl)cc1Cl)NCC1(N2CCOCC2)CCCCC1 | 4.5 | nt | nt | -0.8 | nt | -2.1
O=C(CNC(=S)N(Cc1ccccc1Cl)C1CCCC1)NCCN1CCOCC1 | 8.5 | nt | nt | 0.0 | nt | 4.7
c1ccc(OCCSc2nc3ccccc3[nH]2)cc1 | -2.8 | nt | 4.8 | -2.3 | -25.6 | 13.0*
CCOC(=O)C(=NCC1CCCO1)NNc1ccccc1Cl (configuration not stated) | nt | nt | nt | 43.9* | nt | nt
COc1ccc(/C=N/OCC(=O)NCc2cccs2)c(OC)c1 | -4.8 | -6.7 | 4.9 | 3.3 | -18.5 | -5.3
CCc1ccc(NC(=O)CSc2nc3ccccc3c(=O)n2CCCC(=O)NCCCN2CCOCC2)cc1 | -17.3 | nt | nt | 0.6 | nt | 2.0
CCOC(=O)c1c(NC(=O)C2COc3ccccc3O2)sc2c1CC(C)(C)NC2(C)C (configuration not stated) | -27.1 | -2.1 | 47.0* | -4.8 | -19.1 | -5.9
O=C(NC(=S)NCc1ccccc1)c1ccc2c(c1)OCO2 | 3.0 | -11.6 | 30.9* | -6.7 | 19.3 | -1.1
CCn1c(SCC#N)nc2ccccc2c1=O | nt | nt | nt | 1.2 | nt | nt
CCOc1cc(CNc2nn[nH]n2)ccc1OCC(=O)NC(C)(C)C | 6.8 | nt | nt | 17.2 | nt | -3.3
O=S(=O)(Nc1cccc(-c2nc3cccnc3s2)c1)c1ccc2c(c1)OCCO2 | 31.0* | -5.1 | 9.3 | 11.3 | -38.1 | -2.1
COc1ccc(OCCCC(=O)NCCc2ccc(OC)c(OC)c2)cc1 | 4.8 | 3.0 | 6.6 | 13.5 | -11.0 | -4.1
COC(=O)c1c(N2C(=O)CC(Sc3ccccc3C(=O)O)C2=O)sc2c1CCCC2 (configuration not stated) | 5.1 | nt | nt | 17.5 | nt | -5.4
SMILES | Arbovirus anti | Yeast life ext | Measles CPE | Rad51 HR inh | Yeast growth inh | Efa HMGR inh
CC(O)c1nc2ccccc2n1CCOc1ccccc1 (configuration not stated) | 8.2 | nt | 37.9* | 1.3 | -19.4 | -1.8
COc1ccc(-c2csc(NC(=O)C3=NN(c4ccccc4)C(=O)CC3)n2)cc1 | 30.9* | nt | nt | -9.8 | nt | -0.6
Oc1c(CN2CCc3ccccc3C2)cc(Cl)c2cccnc12 | -25.1 | -14.8 | 2.0 | -6.3 | 98.7* | -6.7
COC(=O)c1nnn(-c2ccccc2)c1N | -4.8 | -5.7 | 26.2 | 0.6 | -9.4 | 4.8
CCCOc1ccc(C(=O)NNC(=S)NC(=O)c2ccco2)cc1 | nt | nt | nt | 4.0 | nt | nt
Fc1ccccc1N1CCN(c2ncnc3nc[nH]c23)CC1 | nt | nt | nt | 5.7 | nt | nt
CC(C)(CO)C(O)C(=O)NCCC#N (configuration not stated) | 0.0 | nt | nt | -2.3 | nt | -2.2

Compound activity from PubChem BioAssay.
